Where only a bound is given, the exact number is not on record here.

Data set [1] is described as follows: Metabolic stability in mouse microsomes assessed as compound remaining at 5 uM incubated for 30 mins by UPLC-MS/MS analysis. It is filed as ADME, Microsome. Conditions: for Stability: 0.5 h, 5 µM. The method, boiled down:
(§1)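 Compound at 5 µM incubated with 0.5 mg/mL male liver microsomes in potassium phosphate buffer, started with 1 mM NADPH (CYP phase I). Aliquots quenched in cold acetonitrile containing tolbutamide, centrifuged at 4 °C, supernatant analysed by LC-MS. Results given as % parent remaining relative to time 0; mean of at least two experiments; diclofenac as control.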

Data set [2] can be described thus: Metabolic stability in human microsomes assessed as compound remaining at 5 uM incubated for 30 mins by UPLC-MS/MS analysis. Conditions: for Stability: 0.5 h, 5 µM. Format: ADME, Microsome. An outline of the steps:
as §1

The target of data set [3] is T1, Class 1 phosphodiesterase PDEB1 (Trypanosoma brucei, UniProt Q8WQX9).
T1 sequence (Q8WQX9 whole entry): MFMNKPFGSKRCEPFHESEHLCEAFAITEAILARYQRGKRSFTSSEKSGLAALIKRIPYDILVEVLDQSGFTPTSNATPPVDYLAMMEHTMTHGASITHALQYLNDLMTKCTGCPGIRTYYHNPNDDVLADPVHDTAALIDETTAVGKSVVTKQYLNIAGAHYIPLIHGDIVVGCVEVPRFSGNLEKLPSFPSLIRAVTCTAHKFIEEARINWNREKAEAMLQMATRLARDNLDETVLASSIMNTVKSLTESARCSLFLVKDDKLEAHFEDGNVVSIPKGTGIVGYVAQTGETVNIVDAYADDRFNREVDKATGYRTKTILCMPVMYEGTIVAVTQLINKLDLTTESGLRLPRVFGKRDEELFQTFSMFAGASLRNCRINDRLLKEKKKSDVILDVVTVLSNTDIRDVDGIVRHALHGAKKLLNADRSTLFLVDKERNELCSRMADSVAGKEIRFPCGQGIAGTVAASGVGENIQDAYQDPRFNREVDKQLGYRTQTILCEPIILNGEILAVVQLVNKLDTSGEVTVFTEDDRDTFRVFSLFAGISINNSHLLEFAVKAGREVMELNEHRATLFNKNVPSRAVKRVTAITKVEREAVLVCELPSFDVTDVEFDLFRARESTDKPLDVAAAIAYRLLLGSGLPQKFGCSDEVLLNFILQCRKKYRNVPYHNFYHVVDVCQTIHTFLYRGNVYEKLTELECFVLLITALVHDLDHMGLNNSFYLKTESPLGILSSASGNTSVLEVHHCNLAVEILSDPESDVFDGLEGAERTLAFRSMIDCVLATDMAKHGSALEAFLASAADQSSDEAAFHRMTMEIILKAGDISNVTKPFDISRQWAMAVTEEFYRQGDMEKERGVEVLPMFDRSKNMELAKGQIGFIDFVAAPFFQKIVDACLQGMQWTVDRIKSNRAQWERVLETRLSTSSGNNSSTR
Kind of data set: Inhibition of Trypanosoma brucei PDEB1 (565 to 918 residues) expressed in Escherichia coli BL21 (DE3) using cAMP as substrate by PDELight HTS cAMP phosphodiesterase Kit based. The method, boiled down: (§2)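 Recombinant catalytic domains, His-tag purified, then ion exchange and size exclusion, were tested with the PDELight HTS cAMP kit in stimulation buffer (50 mM Hepes, 100 mM NaCl, 10 mM MgCl2, 0.5 mM EDTA, 0.05 mg/ml BSA, pH 7.5). Dose-response curves gave Ki, expressed as pKi = −log10(Ki ÷ 1000000).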

The test system of data set [4] is Trypanosoma brucei. In words: Antitrypanosomal activity against Trypanosoma brucei Squib 427 assessed as reduction in parasite growth incubated for 72 hrs by resazurin dye based fluorimetric analysis. Format: functional, organism-based. As to conditions: Squib 427, 72 h. On the technique in general: Alamar Blue is a resazurin reagent that responds to reducing activity.

Data set [5] is described as follows: Cytotoxicity against human MRC5 SV2 cells assessed as reduction in cell viability incubated for 72 hrs by resazurin dye based fluorimetric assay. As to conditions: MRC-5 SV2, 72 h. An outline of the steps:
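MRC-5 SV2 fibroblasts grown in Earl's MEM with 5% FBSi, L-glutamine and bicarbonate; 1×10^4 cells/well treated 72 h at 37 °C, 5% CO2; resazurin viability read fluorimetrically (ex 550, em 590 nm). Five 4-fold dilutions from a 64 µM top concentration; IC50 derived from % viability reduction vs untreated wells; tamoxifen as reference.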

For data set [6], the target named is 3',5'-cyclic-AMP phosphodiesterase 4D (Homo sapiens, UniProt Q08499). Kind of data set: Inhibition of human PDE4D2 expressed in Escherichia coli BL21 (DE3) using cAMP as substrate by PDELight HTS cAMP phosphodiesterase Kit based. An outline of the steps:
as §2

Chain of 3',5'-cyclic-AMP phosphodiesterase 4D (Q08499 whole entry): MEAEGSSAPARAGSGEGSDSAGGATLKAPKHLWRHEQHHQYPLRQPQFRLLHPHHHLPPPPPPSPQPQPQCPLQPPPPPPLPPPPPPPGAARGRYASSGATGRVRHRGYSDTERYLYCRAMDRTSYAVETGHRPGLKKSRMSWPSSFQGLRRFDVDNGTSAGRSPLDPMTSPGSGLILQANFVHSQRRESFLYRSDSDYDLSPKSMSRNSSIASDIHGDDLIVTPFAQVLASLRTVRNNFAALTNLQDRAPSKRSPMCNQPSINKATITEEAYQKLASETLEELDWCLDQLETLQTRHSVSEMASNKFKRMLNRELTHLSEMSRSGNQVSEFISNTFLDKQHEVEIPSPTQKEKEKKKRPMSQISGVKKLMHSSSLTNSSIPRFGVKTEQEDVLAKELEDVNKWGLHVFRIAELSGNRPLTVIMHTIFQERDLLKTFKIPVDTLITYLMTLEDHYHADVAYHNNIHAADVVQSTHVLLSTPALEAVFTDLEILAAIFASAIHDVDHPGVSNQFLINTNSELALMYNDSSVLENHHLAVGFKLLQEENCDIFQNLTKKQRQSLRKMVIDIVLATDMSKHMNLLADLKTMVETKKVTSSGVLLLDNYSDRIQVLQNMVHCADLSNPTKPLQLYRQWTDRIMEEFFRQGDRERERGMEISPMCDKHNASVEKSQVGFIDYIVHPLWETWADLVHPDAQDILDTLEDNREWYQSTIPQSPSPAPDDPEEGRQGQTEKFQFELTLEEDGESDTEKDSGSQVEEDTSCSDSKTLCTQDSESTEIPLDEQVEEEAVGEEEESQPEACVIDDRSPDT

Consider `Nc1nc(N2CCC(N3N=C(c4ccc(F)cc4)[C@H]4CC=CC[C@H]4C3=O)CC2)c2ccsc2n1` (relative stereo), for which the Stability result in data set [1] and in data set [2] was “Stable” in each case. In addition, the Ki in data set [3] is greater than 9330 nM. For the same compound, the IC50 was 2090 nM in data set [4] and 64600 nM in data set [5].
For `COc1ccc(C2=NN(C3CCN(C(=O)CN4C(=O)CCC4=O)CC3)C(=O)[C@@H]3CC=CC[C@H]23)cc1OC`, the figures for the Ki in data set [6] and in data set [3] were 0.0617 nM and 20.9 nM, respectively. In addition, the remaining at 0.5 h, 5 µM worked out at 43% in data set [1] (read-out: Stability) and 89% in data set [2] (read-out: Stability). Moreover, the IC50 in data set [4] was 1860 nM; in data set [5], 64600 nM.
Consider `COc1ccc(C2=NN(C3CCN(C(=O)CN4C(=O)CC5(CCCCC5)CC4=O)CC3)C(=O)[C@@H]3CC=CC[C@H]23)cc1OC`, for which the Ki is 0.155 nM in data set [6] and 30.9 nM in data set [3]. In addition, the Stability result in data set [1] and in data set [2] was “Stable” throughout. The IC50 is 479 nM in data set [4] and 31600 nM in data set [5].
Turning to `O=C(CN1C(=O)CC2(CCCCC2)CC1=O)N1CCC(N2N=C(c3ccc(F)c(F)c3)[C@H]3CC=CC[C@H]3C2=O)CC1` (relative stereo), the Stability result in data set [1] and in data set [2] was “Stable” throughout. This compound showed a Ki in data set [3] greater than 4570 nM. Further, the IC50 in data set [4] was 33100 nM; in data set [5] it was 64600 nM.
With `COc1ccc(C2=NN(C3CCN(c4ncc5ccccc5n4)CC3)C(=O)[C@@H]3CC=CC[C@H]23)cc1OC`, the figures for the Ki in data set [6] and in data set [3] were 0.589 nM and 646 nM, respectively. Moreover, the values for the IC50 in data set [4] and in data set [5] were 1700 nM and 64600 nM, respectively.
As for `COc1ccc(C2=NN(C3CN(c4ncnc5ccsc45)C3)C(=O)[C@@H]3CC=CC[C@H]23)cc1OC`, the Ki in data set [6] is 0.562 nM; in data set [3] it was 288 nM. Besides, the IC50 in data set [4] is 15100 nM; in data set [5], 64600 nM.
Turning to `O=C1[C@@H]2CC=CC[C@@H]2C(c2ccc(F)c(F)c2)=NN1C1CCN(c2ncnc3ccsc23)CC1`, the Stability entry in data set [1] and in data set [2] was “Stable” in each case. The same compound showed a Ki in data set [3] greater than 5620 nM. Further, the results for the IC50 in data set [4] and in data set [5] were 13200 nM and 38000 nM, respectively.
For `COc1ccc(C2=NN(C3CN(C(=O)CN4C(=O)CC(C)(C)CC4=O)C3)C(=O)[C@@H]3CC=CC[C@H]23)cc1OC`, the Ki in data set [6] was 0.389 nM; in data set [3] it was 102 nM. Besides, the IC50 is 1820 nM in data set [4] and 64600 nM in data set [5].
On the same counts, the results for `COc1ccc(C2=NN(C3CCN(C(=O)CN4C(=O)CC(C)C4=O)CC3)C(=O)[C@@H]3CC=CC[C@H]23)cc1OC` (stereo partly specified) are 0.17 nM, 75.9 nM, 1820 nM and 64600 nM.
On the same counts, the results for `COc1ccc(C2=NN(C3CCN(c4nc(N)nc5sccc45)CC3)C(=O)[C@@H]3CC=CC[C@H]23)cc1OC` are 0.355 nM, 42.7 nM, 468 nM and 64600 nM.
Taken in the same sequence, the figures for `CC1(C)CC(=O)N(CC(=O)N2CCC(N3N=C(c4ccc(OC(F)F)c(OC(F)F)c4)[C@H]4CC=CC[C@H]4C3=O)CC2)C(=O)C1` were 0.302 nM, 407 nM, 1000 nM and 64600 nM.
For the compound `COc1ccc(C2=NN(C3CCN(c4ncc5sccc5n4)CC3)C(=O)[C@@H]3CC=CC[C@H]23)cc1OC`, the Ki in data set [6] is 2.57 nM; in data set [3], 692 nM. Also, the half-maximal inhibitory concentration (IC50) in data set [4] was 2290 nM; in data set [5] it was 64600 nM.
As for `CC1(C)CC(=O)N(CC(=O)N2CCC(N3N=C(c4ccc(OC(F)F)c(OC(F)F)c4)[C@H]4CCCC[C@H]4C3=O)CC2)C(=O)C1`, the Stability entry in data set [1] and in data set [2] was “Stable” in each case. Further, the Ki in data set [3] is greater than 1580 nM. In addition, the figures for the IC50 in data set [4] and in data set [5] were 6460 nM and 64600 nM, respectively.
For `O=C1[C@@H]2CC=CC[C@@H]2C(c2ccc(OC(F)F)c(OC(F)F)c2)=NN1C1CCN(c2ncnc3ccsc23)CC1`, the Stability entry in data set [1] and in data set [2] was “Stable” each time. Besides, the Ki in data set [3] is greater than 2140 nM. For the same compound, the values for the IC50 in data set [4] and in data set [5] were 6760 nM and 64600 nM, respectively.
In the case of `CC1(C)CC(=O)N(CC(=O)N2CCC(N3N=C(c4ccc(F)cc4)[C@H]4CC=CC[C@H]4C3=O)CC2)C(=O)C1` (relative stereo), the Ki in data set [6] is 0.12 nM; in data set [3], 77.6 nM. Also, the half-maximal inhibitory concentration (IC50) is 64600 nM in data set [4] and 29500 nM in data set [5].
Taken in the same sequence, the figures for `COc1ccc(C2=NN(C3CCN(c4nc(N)nc5sccc45)CC3)C(=O)[C@@H]3CC=CC[C@H]23)cc1Cl` were 30.2 nM, 832 nM, 2000 nM and 64600 nM.
With `O=C1[C@@H]2CC=CC[C@@H]2C(c2ccc(O)c(O)c2)=NN1C1CCN(c2ncnc3ccsc23)CC1`, the figures for the Ki in data set [6] and in data set [3] were 63.1 nM and 891 nM, respectively. Also, the IC50 in data set [4] was 5130 nM; in data set [5], 25100 nM.
Take `COc1ccc(C2=NN(C3CN(C(=O)CN4C(=O)CC5(CCCC5)CC4=O)C3)C(=O)[C@@H]3CC=CC[C@H]23)cc1OC`: the Ki was 0.676 nM in data set [6] and 170 nM in data set [3]. Also, the IC50 in data set [4] was 2510 nM; in data set [5], 64600 nM.
Taken in the same sequence, the figures for `COc1ccc(C2=NN(C3CCN(c4nc(N)nc5ccccc45)CC3)C(=O)[C@@H]3CC=CC[C@H]23)cc1OC` were 0.155 nM, 24.5 nM, 813 nM and 7760 nM.
Taken in the same sequence, the figures for `COc1ccc(C2=NN(C3CN(c4nc(N)nc5sccc45)C3)C(=O)[C@@H]3CC=CC[C@H]23)cc1OC` were 1.17 nM, 275 nM, 7760 nM and 64600 nM.
Taken in the same sequence, the figures for `COc1ccc(C2=NN(C3CCN(c4nccc(N)n4)CC3)C(=O)[C@@H]3CC=CC[C@H]23)cc1OC` were 0.316 nM, 110 nM, 1860 nM and 17400 nM.
Regarding `COc1ccc(C2=NN(C3CCN(c4nc(N)nc5[nH]cnc45)CC3)C(=O)[C@@H]3CC=CC[C@H]23)cc1OC`, the Ki is 0.871 nM in data set [6] and 105 nM in data set [3]. The IC50 in data set [4] is 1700 nM; in data set [5] it was 17800 nM.
Taken in the same sequence, the figures for `COc1ccc(C2=NN(C3CCN(c4nc(N)nc5sccc45)CC3)C(=O)[C@@H]3CCCC[C@H]23)cc1OC` were 0.661 nM, 93.3 nM, 955 nM and 28800 nM.
As for `O=C(CN1C(=O)CC2(CCCCC2)CC1=O)N1CCC(N2N=C(c3ccc(F)c(F)c3)[C@H]3CCCC[C@H]3C2=O)CC1`, the Stability entry in data set [1] and in data set [2] was “Stable” in each case. In data set [3], the inhibition constant (Ki) was greater than 6920 nM. The values for the IC50 in data set [4] and in data set [5] were 7590 nM and 64600 nM, respectively.
As for `Nc1nc(N2CCC(N3N=C(c4ccc(F)c(F)c4)[C@H]4CC=CC[C@H]4C3=O)CC2)c2ccsc2n1` (relative stereo), the Stability entry in data set [1] and in data set [2] was “Stable” in each case. The compound also gave a Ki in data set [3] greater than 8320 nM. In addition, the IC50 is 1910 nM in data set [4] and 64600 nM in data set [5].

In general, Ki refers to the dissociation constant of the complex between target and ligand, obtained from inhibition or displacement. Low readings indicate a stronger hold on the target, high ones a looser hold on the target. For orientation: IC50 means the point on the concentration scale where inhibition reaches its midpoint.
